Experimental data taken from paper PMC6300088 (Pharmaceutical Biology, 2018).
Converted amounts (≈) assume the structure as drawn. Like-named read-outs stand apart in the source and are kept apart here.

Columns and labels:
[1] = test system: MCF7MX (BCRP overexpressing human epithelial breast cancer cell line); conditions: read-out: IC50 against MCF7MX; ref Mirzaei et al. [2017]; cited from earlier work
[2] = test system: L5178Y mouse T-cell lymphoma cells: parent, PAR cells; assay: Antiproliferative effect; assay type: cell-based; conditions: 72 h, read-out: AA on PAR cells (IC50)
[3] = test system: L5178Y human ABCB1-transfected subline (MDR); assay: Antiproliferative effect; assay type: cell-based, mouse; conditions: 72 h, read-out: AA on MDR cells (IC50)
[4] = test system: L5178Y mouse T-cell lymphoma cells: parent, PAR cells; assay: Cytotoxic effect; assay type: cell-based; conditions: 24 h; for IC50: Mus musculus, L5178Y, read-out: CA on PAR cells (IC50)
[5] = test system: L5178Y human ABCB1-transfected subline (MDR); assay: Cytotoxic effect; assay type: cell-based, mouse; conditions: 24 h; for IC50: L5178Y, read-out: CA on MDR cells (IC50); for CA on MDR cells (IC50): cytotoxic activity, MTT, mean ± SD, n = 3
ABCB1 (P-glycoprotein) = assay type: cell-based, human; conditions: for FL-1 (mean fluorescence intensity of the cells): MDR cells, rhodamine 123; for FAR (fluorescence activity ratio): rhodamine 123 retention
[6] = test system: multidrug resistant mouse T-lymphoma cells overexpressing the ABCB1 transporter; assay: Checkerboard combination assay with doxorubicin; assay type: cell-based; conditions: MDR cells
How it was run: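 L5178Y mouse T-lymphoma cells transfected with human ABCB1 (MDR), 6 × 10^3 per well in McCoy's 5A. Checkerboard layout with doxorubicin diluted horizontally (final concentration stated as 17.242 μM) and test compound diluted vertically. Incubated 72 h at 37 °C in 5% CO2. MTT added (5 mg/mL stock) for 4 h at 37 °C, then 10% SDS in 0.01 M HCl overnight at 37 °C.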

[7] = test system: NIH/3T3 mouse embryonic fibroblast cell line; assay: Cytotoxic effect; assay type: cell-based; conditions: cytotoxic activity on normal murine fibroblasts, 24 h, MTT, mean ± SD, n = 3
[8] = test system: HCT-15 (colon cancer) cells; conditions: HCT-15 cells; ref Kim et al. [2007]; cited from earlier work
HL-60/MX2 (MDR) = conditions: read-out: IC50 against HL-60/MX2; ref Kubrak et al. [2017]; cited from earlier work
[9] = test system: CEM/C1 (lymphoblastic leukaemia); conditions: read-out: IC50 against CEM/C1; ref Kubrak et al. [2017]; cited from earlier work

COc1c2occc2cc2ccc(=O)oc12 [8-Methoxypsoralen]
IC50 [1]: 0.0011 ± 0.00091 µM

COc1cccc2c1C(=O)c1c(O)c3c(c(O)c1C2=O)C[C@@](O)(C(=O)CO)C[C@@H]3O[C@H]1C[C@H](N)[C@H](O)[C@H](C)O1 [Doxorubicin, doxorubicin, reference compound]
IC50 [2]: 0.054 ± 0.005 µM
IC50 [3]: 0.468 ± 0.065 µM
IC50 [4]: 0.377 ± 0.02 µM
IC50 [5]: 7.15 ± 0.358 µM

CC1(C)O[C@@H]1COc1c2occc2cc2ccc(=O)oc12 [Heraclenin (8), heraclenin]
IC50 [2]: 32.7 ± 2.4 µM
IC50 [3]: 46.5 ± 1.22 µM
IC50 [4]: 65.8 ± 1 µM
IC50 [5]: 83.9 ± 1.68 µM
FL-1 (mean fluorescence intensity of the cells) (ABCB1 (P-glycoprotein); 2 µM): 0.942
FAR (fluorescence activity ratio) (ABCB1 (P-glycoprotein); 2 µM): 1.29
FL-1 (mean fluorescence intensity of the cells) (ABCB1 (P-glycoprotein); 20 µM): 0.57
FAR (fluorescence activity ratio) (ABCB1 (P-glycoprotein); 20 µM): 0.78
Interaction ([6]; listed as Heraclenin): Slight synergism
Interaction ([6]; listed as heraclenin (8)): slight synergistic effect

CC(C)(O)[C@H](O)COc1c2occc2cc2ccc(=O)oc12 [Heraclenol (9), heraclenol]
IC50 [2]: 52.3 ± 2.12 µM
IC50 [3]: 46.6 ± 0.47 µM
IC50 [4]: > 100 µM
CA on PAR cells (IC50) ([4]; cytotoxic activity, MTT, mean ± SD, n = 3): no toxic effects
IC50 [5]: > 100 µM
CA on MDR cells (IC50) [5]: no toxic effects
FL-1 (mean fluorescence intensity of the cells) (ABCB1 (P-glycoprotein); 2 µM): 0.995
FAR (fluorescence activity ratio) (ABCB1 (P-glycoprotein); 2 µM): 1.37
FAR (fluorescence activity ratio) (ABCB1 (P-glycoprotein); 20 µM): 1.30

CC(C)=CCOc1c2occc2cc2ccc(=O)oc12 [Imperatorin (6), imperatorin]
IC50 [2]: 36.1 ± 0.91 µM
IC50 [3]: 42.2 ± 0.88 µM
IC50 [4]: 52.6 ± 4.19 µM
IC50 [5]: > 100 µM
CA on MDR cells (IC50) [5]: without any toxicity
CA on NIH/3T3 cells (IC50) [7]: no toxic activity
FL-1 (mean fluorescence intensity of the cells) (ABCB1 (P-glycoprotein); 2 µM): 0.727
FAR (fluorescence activity ratio) (ABCB1 (P-glycoprotein); 2 µM): 0.62
FL-1 (mean fluorescence intensity of the cells) (ABCB1 (P-glycoprotein); 20 µM): 0.783
FAR (fluorescence activity ratio) (ABCB1 (P-glycoprotein); 20 µM): 0.66

CC1(C)O[C@H]1COc1c2ccoc2cc2oc(=O)ccc12 [Oxypeucedanin (3), oxypeucedanin]
IC50 [2]: 26 ± 1.27 µM
IC50 [3]: 28.9 ± 0.73 µM
IC50 [4]: 40.3 ± 0.63 µM
IC50 [5]: 66.7 µM
FL-1 (mean fluorescence intensity of the cells) (ABCB1 (P-glycoprotein); 2 µM): 0.9
FAR (fluorescence activity ratio) (ABCB1 (P-glycoprotein); 2 µM): 0.76
FL-1 (mean fluorescence intensity of the cells) (ABCB1 (P-glycoprotein); 20 µM): 2.62
FAR (fluorescence activity ratio) (ABCB1 (P-glycoprotein); 20 µM): 2.22
FAR (fluorescence activity ratio) (ABCB1 (P-glycoprotein); 20 µM, listed as oxypeucedanin (3)): moderate ABCB1 inhibiting effect
Interaction ([6]; listed as Oxypeucedanin): Slight synergism
Interaction ([6]; listed as oxypeucedanin (3)): slight synergistic effect
ED50, cell proliferation [8]: 3.4 ± 0.3 µg/mL (≈ 11.9 µM)

COc1cc2c(cc1OC)CN(CCc1ccc(NC(=O)c3cc(OC)c(OC)cc3NC(=O)c3cnc4ccccc4c3)cc1)CC2 [Tariquidar, tariquidar, reference compound]
FL-1 (mean fluorescence intensity of the cells) (ABCB1 (P-glycoprotein); 0.02 µM): 119
FAR (fluorescence activity ratio) (ABCB1 (P-glycoprotein); 0.02 µM): 100.68
FAR (fluorescence activity ratio) (ABCB1 (P-glycoprotein); 0.02 µM, listed as tariquidar): 100

COc1c2ccoc2c(OC)c2oc(=O)ccc12 [isopimpinellin]
IC50 (HL-60/MX2 (MDR)): 26 ± 5.7 µM

COc1c2ccoc2c(OCC=C(C)C)c2oc(=O)ccc12 [phellopterin]
IC50 [9]: 8 ± 4 µM
